The nature of data set [1]: Dissociation constant (pK1).
Data set [2] can be described thus: Dissociation constant (pK2).
Data set [3] can be described thus: Partition coefficient (logP).
Data set [4] addresses Glutamate NMDA receptor (Rattus norvegicus) (UniProt P35439+Q00959+Q00960+Q00961+Q62645+Q8VHN2+Q9R1M7). As to the kind of experiment: Enhanced binding of [3H]MK-801 to N-methyl-D-aspartate glutamate receptor in presence of spermine. The class given is protein-complex assay. In outline:
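Forebrain membranes (minus cerebellum and brainstem) from adult male Sprague–Dawley rats, prepared by buffy-coat centrifugation in 5 mM HEPES/4.5 mM Tris pH 7.6 with EDTA washes, then stored frozen. About 50 μg protein incubated with [³H]MK-801 (final 4–4.5 nM) plus spermine, without added glutamate or glycine, for 2 h at room temperature. Filtered on polyethylenimine-soaked glass fiber filters. Nonspecific binding defined with 100 μM PCP; counted by scintillation.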

In ChEMBL document CHEMBL1131499, “Molecular features associated with polyamine modulation of NMDA receptors” (J Med Chem, 1998) one finds pKa, ΔpK and Sp Max data, which are given here for 23 compounds.

Usually pKa stands for the pH at which an ionisable group is half protonated. A higher pKa goes with a weaker acid or stronger base.

As to `C1CCN(C2CCNCC2)CC1` [[1,4']Bipiperidinyl], the pKa stood at 10.7 in data set [1] and 7.97 in data set [2]. The compound also gave a ΔpK in data set [3] of 2.76.

With `CN(C)CCCN(C)C`, the figures for the pKa in data set [1] and in data set [2] were 9.81 and 7.77, respectively. Further, the Sp Max in data set [4] was determined as 22%.

On to `CNCCCNC`, for which the pKa in data set [1] was 10.7; in data set [2], 8.68. In addition, the ΔpK in data set [3] was 2.02. For the same compound, in data set [4], the Sp Max came to 16%.

For the compound `CN(C)C1CCNCC1`, the results for the pKa in data set [1] and in data set [2] were 10.7 and 7.71, respectively. In data set [3], the ΔpK is 2.95. In addition, the Sp Max in data set [4] was determined as 44%.

As to `NCCCNCCO`, the figures for the pKa in data set [1] and in data set [2] were 10.3 and 8.19, respectively. The same compound registered a ΔpK in data set [3] of 2.09. Moreover, in data set [4], the Sp Max is 16%.

On to `CC1(C)CC(N)CC(C)(C)N1`, for which the figures for the pKa in data set [1] and in data set [2] were 10.6 and 7.9, respectively. Besides, the ΔpK in data set [3] stood at 2.73.

Consider `CNCCCN`, for which the results for the pKa in data set [1] and in data set [2] were 10.7 and 8.66, respectively. Besides, the ΔpK in data set [3] was found to be 2.01. Besides, the Sp Max in data set [4] was found to be 15%.

As to `CNC1CCN(C)CC1`, the figures for the pKa in data set [1] and in data set [2] were 10.1 and 7.34, respectively. This compound had a ΔpK in data set [3] of 2.75. Further, the Sp Max in data set [4] was 2%.

On to `OCCNC1CCN(Cc2ccccc2)CC1`, for which the figures for the pKa in data set [1] and in data set [2] were 9.24 and 6.67, respectively. Besides, the ΔpK in data set [3] was 2.57.

As to `CC(C)(CN)CN`, the pKa stood at 10.2 in data set [1] and 7.81 in data set [2]. For the same compound, the ΔpK in data set [3] amounted to 2.37. Besides, the Sp Max in data set [4] was 5%.

With `NCC(=O)CN`, the pKa in data set [1] was 8.32; in data set [2], 6.89. This compound had a ΔpK in data set [3] of 1.43. Besides, in data set [4], the Sp Max amounted to 72%.

`CN1CC2CC1C[C@@H](N)C2` (stereo not given in full): the Sp Max in data set [4] amounted to 8%.

As for `NC1CCNCC1`, the results for the pKa in data set [1] and in data set [2] were 10.6 and 8.1, respectively. Besides, the ΔpK in data set [3] came to 2.53. The Sp Max in data set [4] was 12%.

`CNCC(C)CNC`: the figures for the pKa in data set [1] and in data set [2] were 10.6 and 8.29, respectively. Moreover, the ΔpK in data set [3] was 2.26. The Sp Max in data set [4] amounted to 11%.

`C=CCN(CC=C)CCCN(CC=C)CC=C`: the values for the pKa in data set [1] and in data set [2] were 8.8 and 6.96, respectively. In data set [3], this compound displayed a ΔpK of 1.84.

Take `CN(C)C1CC(C)(C)NC(C)(C)C1`: the pKa worked out at 10.6 in data set [1] and 7.67 in data set [2]. The compound further showed a ΔpK in data set [3] of 2.89.

On to `NCCCN`, for which the pKa in data set [1] is 10.6; in data set [2] it was 8.69. In addition, in data set [3], the ΔpK was determined as 1.86. The Sp Max in data set [4] turned out to be 22%.

For `NC1CCN(Cc2ccccc2)CC1`, the figures for the pKa in data set [1] and in data set [2] were 9.79 and 7.05, respectively. Besides, the ΔpK in data set [3] came to 2.74.

Consider `CN1CC2CC1C[C@H](N)C2` (stereo not given in full), for which the Sp Max in data set [4] came to 13%.

As for `C1CCN(CCCN2CCCCC2)CC1`, the values for the pKa in data set [1] and in data set [2] were 10.4 and 8.33, respectively. Moreover, the ΔpK in data set [3] turned out to be 2.06.

Turning to `CC1(C)CC(NCCO)CC(C)(C)N1`, the pKa in data set [1] is 10.5; in data set [2], 7.42. The compound also yielded a ΔpK in data set [3] of 3.1.

Compound `NCC(O)CN` had a pKa in data set [2] of 8.14. Further, in data set [3], the ΔpK stood at 1.54. In data set [4], the Sp Max stood at 35%.

`CN(C)CC(C)(C)CN`: the results for the pKa in data set [1] and in data set [2] were 10.3 and 7.13, respectively. The same compound had a ΔpK in data set [3] of 3.15.
